Results as given in ChEMBL document CHEMBL1151442, “Genetic and phenotypic identification of fusidic acid-resistant mutants with the small-colony-variant phenotype in Staphylococcus aureus” (2007).
In brackets after ≈: the same amount, converted by molar mass.

Key:
Type in all cases: functional
[1] = tested on: Staphylococcus aureus; experiment: Antibacterial activity against kanamycin-resistant Staphylococcus aureus AH379 (SCV-51) harboring TAA stop codon at nucleotide 418 in rplF but gene after 18 to 24 hrs by Etest strip assay
Outline: (§1)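 SCVs of a Rifr 8325-4 derivative were selected on LA with KAN at 8, 16 or 24 μg/ml for 48 h at 37°C. They were purified at the same KAN level and screened on LA plus FA 1 μg/ml.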

[2] = tested on: Staphylococcus aureus; experiment: Antibacterial activity against kanamycin-resistant Staphylococcus aureus AH358 (SCV-30) harboring -1 frameshift mutation at nucleotide 423 in rplF gene after 18 to 24 hrs by Etest strip assay; outline: as §1
[3] = tested on: Staphylococcus aureus; experiment: Antibacterial activity against kanamycin-resistant and fusidic acid-susceptible Staphylococcus aureus AH416 harboring deletion of nucleotide 395-398 in rplF gene after 18 to 24 hrs by Etest strip assay
Outline: (§2)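 Etest MIC: a single colony was suspended in 0.9% NaCl to 0.5 McFarland and swabbed over Mueller-Hinton agar. The strip was applied and plates were incubated at 37°C for 18 to 24 h until an SCV lawn grew.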

[4] = tested on: Staphylococcus aureus; experiment: Antibacterial activity against kanamycin-resistant and fusidic acid-susceptible Staphylococcus aureus AH292 harboring Gly664Val mutation in fusA gene after 18 to 24 hrs by Etest strip assay; outline: as §2
[5] = tested on: Staphylococcus aureus; experiment: Antibacterial activity against kanamycin-resistant Staphylococcus aureus AH384 (SCV-56) harboring -1 frameshift mutation at nucleotide 221 in rplF gene after 18 to 24 hrs by Etest strip assay; outline: as §1
[6] = tested on: Staphylococcus aureus; experiment: Antibacterial activity against kanamycin-resistant Staphylococcus aureus AH333 (SCV-5) harboring TAA stop codon at nucleotide 249 in rplF but gene after 18 to 24 hrs by Etest strip assay; outline: as §1
[7] = tested on: Staphylococcus aureus; experiment: Antibacterial activity against kanamycin-resistant Staphylococcus aureus AH338 (SCV-10) harboring Arg464Cys mutation in fusA gene after 18 to 24 hrs by Etest strip assay; outline: as §1
[8] = tested on: Staphylococcus aureus; experiment: Antibacterial activity against fusidic acid-resistant Staphylococcus aureus AH209 harboring deletion of nucleotide 404-427 in rplF gene after 18 to 24 hrs by Etest strip assay
Outline: (§3)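 Mutants of lab strain 8325-4 were selected on LA with FA 2 μg/ml for 48 h at 37°C and purified on selective medium. For the MIC, one colony was suspended in 0.9% NaCl to 0.5 McFarland and swabbed onto Mueller-Hinton agar. An Etest strip was applied and plates were incubated at 37°C for 18–24 h until the lawn was evident.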

[9] = tested on: Staphylococcus aureus; experiment: Antibacterial activity against kanamycin-resistant Staphylococcus aureus AH348 (SCV-20) harboring TGA stop codon at nucleotide 244 in rplF gene after 18 to 24 hrs by Etest strip assay; outline: as §1
[10] = tested on: Staphylococcus aureus; experiment: Antibacterial activity against kanamycin-resistant Staphylococcus aureus AH380 (SCV-52) harboring -1 frameshift mutation at nucleotide 158 in rplF gene after 18 to 24 hrs by Etest strip assay; outline: as §1
[11] = tested on: Staphylococcus aureus; experiment: Antibacterial activity against kanamycin-resistant Staphylococcus aureus AH377 (SCV-49) harboring +1 frameshift mutation at nucleotide 23 in rplF gene after 18 to 24 hrs by Etest strip assay; outline: as §1
[12] = tested on: Staphylococcus aureus; experiment: Antibacterial activity against kanamycin-resistant Staphylococcus aureus AH378 (SCV-50) harboring -1 frameshift mutation at nucleotide 221 in rplF gene after 18 to 24 hrs by Etest strip assay; outline: as §1
[13] = tested on: Staphylococcus aureus; experiment: Antibacterial activity against fusidic acid-resistant Staphylococcus aureus AH197 harboring Leu456Phe mutation in fusA gene after 18 to 24 hrs by Etest strip assay; outline: as §3
[14] = tested on: Staphylococcus aureus; experiment: Antibacterial activity against kanamycin-resistant Staphylococcus aureus AH357 (SCV-29) harboring TAA stop codon at nucleotide 301 in rplF gene after 18 to 24 hrs by Etest strip assay; outline: as §1
[15] = tested on: Staphylococcus aureus; experiment: Antibacterial activity against kanamycin-resistant Staphylococcus aureus AH334 (SCV-6) harboring Thr436Ile mutation in fusA gene after 18 to 24 hrs by Etest strip assay; outline: as §1
[16] = tested on: Staphylococcus aureus; experiment: Antibacterial activity against kanamycin-resistant Staphylococcus aureus AH362 (SCV-34) harboring TAA stop codon at nucleotide 282 in rplF gene after 18 to 24 hrs by Etest strip assay; outline: as §1
[17] = tested on: Staphylococcus aureus; experiment: Ratio of MIC for kanamycin-resistant Staphylococcus aureus harboring mutations in FusE gene to MIC for wild type kanamycin-susceptible Staphylococcus aureus AH001
[18] = tested on: Staphylococcus aureus; experiment: Antibacterial activity against kanamycin-resistant Staphylococcus aureus AH369 (SCV-41) harboring Gln115Leu mutation in fusA gene after 18 to 24 hrs by Etest strip assay; outline: as §1
[19] = tested on: Staphylococcus aureus; experiment: Antibacterial activity against kanamycin-resistant and fusidic acid-susceptible Staphylococcus aureus AH294 harboring Gly628Val mutation in fusA gene after 18 to 24 hrs by Etest strip assay; outline: as §2
[20] = tested on: Staphylococcus aureus; experiment: Antibacterial activity against kanamycin-resistant Staphylococcus aureus AH360 (SCV-32) harboring ATA start codon at nucleotide 3 in rplF gene after 18 to 24 hrs by Etest strip assay; outline: as §1
[21] = tested on: Staphylococcus aureus; experiment: Antibacterial activity against kanamycin-resistant Staphylococcus aureus AH337 (SCV-9) harboring -1 frameshift mutation at nucleotide 220 in rplF gene after 18 to 24 hrs by Etest strip assay; outline: as §1
[22] = tested on: Staphylococcus aureus; experiment: Antibacterial activity against fusidic acid-resistant Staphylococcus aureus AH199 harboring TAA stop codon at nucleotide 241 in rplF gene after 18 to 24 hrs by Etest strip assay; outline: as §3
[23] = tested on: Staphylococcus aureus; experiment: Antibacterial activity against fusidic acid-resistant Staphylococcus aureus AH201 harboring Gly452Cys mutation in fusA after 18 to 24 hrs by Etest strip assay; outline: as §3
[24] = tested on: Staphylococcus aureus; experiment: Antibacterial activity against kanamycin-resistant Staphylococcus aureus AH366 (SCV-38) harboring Pro114His mutation in fusA gene after 18 to 24 hrs by Etest strip assay; outline: as §1
[25] = tested on: Staphylococcus aureus; experiment: Antibacterial activity against kanamycin-resistant Staphylococcus aureus AH347 (SCV-19) harboring Arg659Ser mutation in fusA gene after 18 to 24 hrs by Etest strip assay; outline: as §1
[26] = tested on: Staphylococcus aureus; experiment: Antibacterial activity against fusidic acid-resistant Staphylococcus aureus AH196 harboring Pro406Leu mutation in fusA gene after 18 to 24 hrs by Etest strip assay; outline: as §3
[27] = tested on: Staphylococcus aureus; experiment: Antibacterial activity against kanamycin-resistant and fusidic acid-susceptible Staphylococcus aureus AH287 harboring Ala655Glu mutation in fusA gene after 18 to 24 hrs by Etest strip assay; outline: as §2
[28] = tested on: Staphylococcus aureus; experiment: Antibacterial activity against fusidic acid-resistant Staphylococcus aureus AH198 harboring Gly452Ser mutation in fusA gene after 18 to 24 hrs by Etest strip assay; outline: as §3
[29] = tested on: Staphylococcus aureus; experiment: Antibacterial activity against fusidic acid-resistant Staphylococcus aureus AH194 harboring Pro404Leu mutation in fusA gene after 18 to 24 hrs by Etest strip assay; outline: as §3
[30] = tested on: Staphylococcus aureus; experiment: Antibacterial activity against kanamycin-resistant Staphylococcus aureus AH370 (SCV-42) harboring TAA stop codon at nucleotide 229 in rplF gene after 18 to 24 hrs by Etest strip assay; outline: as §1
[31] = tested on: Staphylococcus aureus; experiment: Antibacterial activity against fusidic acid-resistant Staphylococcus aureus AH187 harboring His457Tyr mutation in fusA gene after 18 to 24 hrs by Etest strip assay; outline: as §3
[32] = tested on: Staphylococcus aureus; experiment: Antibacterial activity against kanamycin-resistant and fusidic acid-susceptible wild type Staphylococcus aureus 8325-4 […] after 18 to 24 hrs by Etest strip assay; outline: as §2

| SMILES | MIC [1] [mg/L] | MIC [2] [mg/L] | MIC [3] [mg/L] | MIC [4] [mg/L] | MIC [5] [mg/L] | MIC [6] [mg/L] | MIC [7] [mg/L] | MIC [8] [mg/L] | MIC [9] [mg/L] | MIC [10] [mg/L] | MIC [11] [mg/L] | MIC [12] [mg/L] | MIC [13] [mg/L] | MIC [14] [mg/L] | MIC [15] [mg/L] | MIC [16] [mg/L] | fold change (FC) [17] | MIC [18] [mg/L] | MIC [19] [mg/L] | MIC [20] [mg/L] | further results |
| --- | --- | --- | --- | --- | --- | --- | --- | --- | --- | --- | --- | --- | --- | --- | --- | --- | --- | --- | --- | --- | --- |
| CC(=O)O[C@H]1C[C@@]2(C)[C@@H](C[C@@H](O)[C@H]3[C@@]4(C)CC[C@@H](O)[C@@H](C)[C@@H]4CC[C@@]32C)/C1=C(\CCC=C(C)C)C(=O)O [FUSIDIC ACID] | 6 (≈ 11.6 µM) | 12 | 48 (≈ 92.9 µM) | 6 (≈ 11.6 µM) | 24 | 12 (≈ 23.2 µM) | 2 (≈ 3.87 µM) | 4 (≈ 7.74 µM) | 8 (≈ 15.5 µM) | 6 | 4 | 8 | 4 (≈ 7.74 µM) | 12 (≈ 23.2 µM) | 48 (≈ 92.9 µM) | 12 (≈ 23.2 µM) | 32 | 48 (≈ 92.9 µM) | 2 (≈ 3.87 µM) | 24 (≈ 46.4 µM) | MIC [21]: 12 mg/L; MIC [22]: 4 mg/L (≈ 7.74 µM); MIC [23]: 12 mg/L (≈ 23.2 µM); MIC [24]: 12 mg/L (≈ 23.2 µM); MIC [25]: 12 mg/L (≈ 23.2 µM); MIC [26]: 6 mg/L (≈ 11.6 µM); MIC [27]: 12 mg/L (≈ 23.2 µM); MIC [28]: 32 mg/L (≈ 61.9 µM); MIC [29]: 4 mg/L (≈ 7.74 µM); MIC [30]: 8 mg/L (≈ 15.5 µM); MIC [31]: 96 mg/L (≈ 186 µM); MIC [32]: 0.047 mg/L (≈ 0.091 µM) |
| NC[C@H]1O[C@H](O[C@H]2[C@H](O)[C@@H](O[C@H]3O[C@H](CO)[C@@H](O)[C@H](N)[C@H]3O)[C@H](N)C[C@@H]2N)[C@H](O)[C@@H](O)[C@@H]1O [KANAMYCIN] | 12 (≈ 24.8 µM) | 48 | 256 (≈ 528 µM) | 32 (≈ 66 µM) | 128 | 8 (≈ 16.5 µM) | 48 (≈ 99.1 µM) | 8 (≈ 16.5 µM) | 8 (≈ 16.5 µM) | 4 | 6 | 16 | 6 (≈ 12.4 µM) | 96 (≈ 198 µM) | 128 (≈ 264 µM) | 128 (≈ 264 µM) | 3 | 6 (≈ 12.4 µM) | 16 (≈ 33 µM) | 96 (≈ 198 µM) | MIC [21]: 96 mg/L; MIC [22]: 8 mg/L (≈ 16.5 µM); MIC [23]: 6 mg/L (≈ 12.4 µM); MIC [24]: 12 mg/L (≈ 24.8 µM); MIC [25]: 12 mg/L (≈ 24.8 µM); MIC [26]: 3 mg/L (≈ 6.19 µM); MIC [27]: 16 mg/L (≈ 33 µM); MIC [28]: 4 mg/L (≈ 8.26 µM); MIC [29]: 2 mg/L (≈ 4.13 µM); MIC [30]: 8 mg/L (≈ 16.5 µM); MIC [31]: 3 mg/L (≈ 6.19 µM); MIC [32]: 2 mg/L (≈ 4.13 µM) |
| CN[C@@H]1[C@H](O[C@H]2[C@H](O[C@H]3[C@H](O)[C@@H](O)[C@H](N=C(N)N)[C@@H](O)[C@@H]3N=C(N)N)O[C@@H](C)[C@]2(O)C=O)O[C@@H](CO)[C@H](O)[C@H]1O [STREPTOMYCIN] | 16 (≈ 27.5 µM) | 64 | 256 (≈ 440 µM) | 16 (≈ 27.5 µM) | 256 | 24 (≈ 41.3 µM) | 24 (≈ 41.3 µM) | 16 (≈ 27.5 µM) | 16 (≈ 27.5 µM) | 24 | 24 | 256 | 8 (≈ 13.8 µM) | 256 (≈ 440 µM) | 192 (≈ 330 µM) | 256 (≈ 440 µM) | 3 | 12 (≈ 20.6 µM) | 8 (≈ 13.8 µM) | 192 (≈ 330 µM) | MIC [21]: 256 mg/L; MIC [22]: 16 mg/L (≈ 27.5 µM); MIC [23]: 8 mg/L (≈ 13.8 µM); MIC [24]: 24 mg/L (≈ 41.3 µM); MIC [25]: 32 mg/L (≈ 55 µM); MIC [26]: 8 mg/L (≈ 13.8 µM); MIC [27]: 48 mg/L (≈ 82.5 µM); MIC [28]: 6 mg/L (≈ 10.3 µM); MIC [29]: 8 mg/L (≈ 13.8 µM); MIC [30]: 24 mg/L (≈ 41.3 µM); MIC [31]: 6 mg/L (≈ 10.3 µM); MIC [32]: 6 mg/L (≈ 10.3 µM) |
